Screening data from PubChem.
Compounds with a hit are over-represented: about 2% of the library has one in this group of screens.
PKA-R2B act – activators of human PKA-R2B complex; PKA-R2B holoenzyme dissociation, Cy5-IP20 fluorescence polarization; R2B truncated from residue 108, S112A mutant; 0% DMSO only, 100% 113 µM cGMP; activation, % at 11.4 µM; hit rate 0.079% among 340,000; AID 504700;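 active means activation above a cutoff set at the mean over all compounds plus 3 SD, cut at about 18% in these data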;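 further: higher means more holoenzyme dissociation and a rise in polarization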
CAL PDZ FP-1 – inhibitors of human CAL PDZ peptide binding; Q9HD26; hit rate 0.02% among 330,000; AID 504414; inhibition, % at 20 µM; purified CAL PDZ, TMR-peptide fluorescence polarization, 1 h;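 active means highest replicate inhibition of at least 40%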;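 further: plate controls were DMSO neutral control wells for no effect and unlabeled competitor peptide control wells for full effect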
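System: purified tagged CAL PDZ domain construct (CerCALP). Schedule: 1 h incubation at room temperature before polarization reading. Medium: 25 mM sodium phosphate pH 7.4, 150 mM NaCl, TCEP, IgG, Thesit. Read-out: percent inhibition from loss of millipolarization. Measured by: FP readout, S and P plane fluorescence. Probe or stimulus: fluorescent TMR peptide probe.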
NTR1 agonist – agonists of human neurotensin receptor NTR1. hit rate 0.17% among 330,000. activation, % at 20 µM. NTR1-U2OS beta-arrestin-GFP spot imaging, agonist mode. AID 493036;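 active means activation at or above 40% of the spot to cytoplasm intensity ratio, with at least 20 cells analyzed; inconclusive means wells under 20 cells, flagged as cytotoxic or low count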;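 further: 0% = DMSO without peptide and 100% = 100 nM NTR1 peptide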
PKA-R1A activ – PKA-R1A complex activation | P00514+P68181 | PKA-R1A dissociation, Cy5-IP20 fluorescence polarization; scaled: DMSO 0%, 113 µM cGMP 100% | activation, % at 11.4 µM | hit rate 0.083% among 340,000;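 active means percent activation above the mean of all tested compounds plus 3 SD, cut at about 19% in these data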;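 further: higher means more PKAc released from R1A so a rise in polarization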
CAL PDZ FP-2 – blocks peptide binding to the human CAL PDZ domain; Q9HD26; purified CAL PDZ, TMR-peptide fluorescence polarization, 1 h; inhibition, % at 24.9 µM; hit rate 0.92% among 300,000;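 active means mean inhibition of at least 30% with at least half of replicates also reaching 30%; inconclusive means no clear call, values can overlap the other calls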;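 further: 0% = DMSO neutral control and 100% = excess unlabeled competitor peptide PRC23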
dFosB activator – enhances mouse delta FosB homodimer DNA binding; P13346; purified delta FosB, TAMRA-CDK5 oligo fluorescence polarization; percent of positive-control signal above neutral wells; activation, % at 25 µM; hit rate 0.99% among 340,000; AID 493131;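 active means mean activation above about 17%, with every replicate also reaching it, limit read from the data, passing the limit was not always enough; inconclusive means only one of the two conditions met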
Target sequence (P13346 whole entry, looked up): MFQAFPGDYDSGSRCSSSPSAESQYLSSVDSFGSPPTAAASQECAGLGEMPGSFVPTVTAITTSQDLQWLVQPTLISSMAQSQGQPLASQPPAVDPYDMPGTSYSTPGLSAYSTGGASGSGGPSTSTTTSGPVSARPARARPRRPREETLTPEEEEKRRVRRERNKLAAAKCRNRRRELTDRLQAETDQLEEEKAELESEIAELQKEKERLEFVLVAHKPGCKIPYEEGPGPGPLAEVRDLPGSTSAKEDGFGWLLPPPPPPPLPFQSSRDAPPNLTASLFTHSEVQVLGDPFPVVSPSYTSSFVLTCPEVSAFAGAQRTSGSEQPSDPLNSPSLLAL
* marks the source's active call; other numbers are inactive results; ? = inconclusive; . = not tested or not shown.

SMILES	PKA-R2B act	CAL PDZ FP-1	NTR1 agonist	PKA-R1A activ	CAL PDZ FP-2	dFosB activator
C1CCC(NC2=NCCO2)CC1	1	.	.	3	.	.
Cc1cc(C(=O)OCC(=O)N2CC(=O)Nc3ccccc32)no1	4	.	2	1	-5	-4
O=C(Nc1ccc(N2CCCC2)c(Cl)c1)c1ccc(Br)o1	-4	0	3	-8	-1	43*
C[C@H](CO)N1C[C@H](C)[C@@H](CN(C)C(=O)OCc2ccccc2)OCc2cn(nn2)CCCC1=O	-1	.	.	-5	.	.
COCCCNc1nc2cc(OC)c(OC)cc2c2nc(-c3ccccc3)nn12	-8	0	6	-1	-2	-18
CCOc1ccccc1NC(=O)C1CCCN1S(=O)(=O)c1ccccc1C(F)(F)F (centres undefined)	3	0	0	-13	42*	-4
COC(=O)C[C@H]1C[C@H]2c3cc(NC(=O)C4CCOCC4)ccc3O[C@H]2[C@H](CO)O1	4	.	.	-1	.	.
COc1ccc(/C=C/C(=O)OCC(=O)NCc2ccccc2Cl)cc1OC	1	-2	1	-5	-4	-1
Cc1ccc(NC(=O)CCCc2ccccc2)c([N+](=O)[O-])c1	-4	.	3	-4	33*	3
O=C(CN1CCN(c2ccccc2)CC1)N1CCc2ccccc21	-2	-1	1	5	-4	-4
Cn1c(CC(=O)Nc2ccccc2F)nnc1SCC(=O)Nc1ccccc1Br	-7	-1	-1	1	42*	-1
CCCC(=O)Nc1c2c(nc3ccccc13)N(c1ccccc1)CC2	-3	-1	2	-7	2	8
Cc1cc(C)c(S(=O)(=O)Nc2ccc(OCC(=O)O)cc2)c(C)c1	8	-1	4	5	43*	1
Cc1c(C)n(Cc2ccc(F)cc2)c2ccc(C(=O)NCCN3CCOCC3)cc12	-5	1	1	-1	90*	-14
CCN1CCN(Cc2ccc(NC(=O)c3ccc(C)c(NC(=O)C4=NN(c5ccccc5)C(=O)C4)c3)cc2C(F)(F)F)CC1	-2	0	-1	-9	0	66*
CCOC(=O)N1CCN(C(=O)COC(=O)C2CCN(S(=O)(=O)c3c(C)c(C)cc(C)c3C)CC2)CC1	-10	-1	1	-7	-8	-12
CC(C)CN1C(=O)c2ccc(NC(=O)Cc3ccccc3)cc2C1=O	15	0	-1	-8	74*	-3
CS(=O)(=O)N1CCc2cc(C(=O)OCC(=O)c3ccccc3)ccc21	-7	-2	-2	1	98*	3
CSCCC1COC(c2cccs2)=N1 (centres undefined)	-8	-1	2	2	31*	-2
CCN(CC)CCCn1c2c(c(SCC(=O)Nc3cccc4ccccc34)nc1=O)CCC2	3	0	0	-4	-1	-11
O=C(CSc1nnc(SCc2ccc(Cl)cc2)s1)N/N=C/c1ccc(C(=O)O)cc1	-12	-3	0	-3	47*	-6
CC[C@]12c3[nH]c4ccccc4c3CCN1C(=O)C(CC(=O)NCCCOC)C[C@@H]2C(=O)N1CCN(C(=O)c2ccco2)CC1 (some centres undefined)	-14	0	1	1	0	3
Cc1ccc(-n2ncc3c(=O)n(CC(=O)Nc4cccc(Cl)c4)cnc32)cc1C	-14	0	5	-16	-5	42*
COc1ccc(CCNC(=O)c2ccc(OCc3c(C)noc3C)c(OC)c2)cc1	-10	-1	-1	5	-2	-3
CC(=O)C[C@H](O)CC(=O)[C@H]1OC(=O)[C@@H](C)CCCCc2ccccc21	6	1	0	-8	-3	6
SMILES	PKA-R2B act	CAL PDZ FP-1	NTR1 agonist	PKA-R1A activ	CAL PDZ FP-2	dFosB activator
COc1ccc(C2=NS(=O)(=O)N(C)C(C(=O)Nc3ccc(F)cc3F)=C2)cc1	2	-1	4	-1	.	-3
O=C(Nc1ccccc1)c1ccc2snnc2c1	-18	0	2	-9	78*	-5
Cc1ccc(OC(C)C(=O)Nc2ccc3c(c2)n(C)c(=O)n3C)c(C)c1 (centres undefined)	-6	-2	-1	-2	-2	1
COc1ccc(-c2cc(C(=O)Nc3cc(C)n(Cc4ccc(Cl)cc4)n3)no2)cc1OC	4	0	27	-7	1	32*
Cc1ccc(Cl)cc1NC(=O)COC(=O)CN1C(=O)C2CCCCC2C1=O (centres undefined)	-11	0	0	-11	.	-3
C=CC(=O)Nc1cccc(Oc2ccnc(Nc3ccc(N4CCN(C)CC4)cc3)n2)c1	3	-1	.	3	3	66*
Cc1cccc(N(Cc2cc(=O)[nH]c3ccccc23)C(=O)C(C)C)c1	-6	.	0	3	35*	-6
O=C1CN2NC(=S)N(c3ccccc3)C2=CN1c1ccc(Cl)cc1	-5	-1	0	-4	115*	1
O=C(CCN1C(=O)/C(=C/c2ccccc2Cl)SC1=S)NC1C=CS(=O)(=O)C1 (centres undefined)	-2	-1	0	-12	-6	28*
Cc1ccccc1C(=O)OC(C)CN1CCN(C)CC1 (centres undefined)	7	9	-1	1	116*	-5
Cc1ccn2c(Nc3ccc4c(c3)OCO4)c(-c3ccccn3)nc2c1	-10	-1	8	-9	0	21*
Cc1ccc(-c2nn(C)c(=O)c3ccccc23)cc1CN1CCCCC1	-1	-1	0	-7	47*	-10
O=C(NCc1ccccc1)c1onc(CSc2ccc(Cl)cc2)c1C(=O)NCc1ccccc1	2	-2	-2	2	-9	3
COc1ccc(OC)c(NC(=O)c2ccc(OC3CSC3)cc2)c1	0	28	3	0	55*	-17
Nc1c(N(CCC2=CCCCC2)C(=O)Cc2ccc(F)cc2)c(=O)[nH]c(=O)n1Cc1ccccc1	-6	0	-1	3	-5	4
CCN(CC)C(=O)c1ccc(COc2ccc(Cl)c(C)c2)o1	-14	-1	4	-6	6	-15
CCOC1=CC(=O)N(Cc2ccccc2)C1	0	0	-1	-2	69*	0
CC(C)Cc1nc(C(N)=O)c2[nH]c(=O)n(-c3ccc(F)cc3)c2n1	3	-1	-2	-3	.	-14
CCCCCCN1C[C@@H](n2cc(-c3ccc(F)cc3)nn2)[C@H](O)C[C@@H]1c1ccc(Cl)cc1	-2	.	.	-6	.	.
